Consider five compounds from ChEMBL document CHEMBL1150115, “Bioactive abietane and seco-abietane diterpenoids from Salvia prionitis” (J Nat Prod, 2002).

pIC50: −log10 of the molar value. Converted amounts (≈) assume the structure as drawn. The source made the active and inactive calls.

For one test, the system named is HL-60. As to the kind of experiment: Cytotoxicity against human HL60 cells after 48 hr by MTT assay. The test is classed as functional, cell-based. On the technique in general: Formazan colour is commonly taken as a measure of viable cells.
The subject of another test is SGC-7901. As to the kind of experiment: Cytotoxicity against human SGC7901 cells after 48 hr by MTT assay. The format is functional, cell-based.
In the next test the test system is MKN-28. Description: Cytotoxicity against human MKN28 cells after 48 hr by MTT assay. The format is functional, cell-based.
Another test deals with T1, DNA topoisomerase 1 (Mus musculus, UniProt Q04750).
T1 sequence (Q04750 whole entry): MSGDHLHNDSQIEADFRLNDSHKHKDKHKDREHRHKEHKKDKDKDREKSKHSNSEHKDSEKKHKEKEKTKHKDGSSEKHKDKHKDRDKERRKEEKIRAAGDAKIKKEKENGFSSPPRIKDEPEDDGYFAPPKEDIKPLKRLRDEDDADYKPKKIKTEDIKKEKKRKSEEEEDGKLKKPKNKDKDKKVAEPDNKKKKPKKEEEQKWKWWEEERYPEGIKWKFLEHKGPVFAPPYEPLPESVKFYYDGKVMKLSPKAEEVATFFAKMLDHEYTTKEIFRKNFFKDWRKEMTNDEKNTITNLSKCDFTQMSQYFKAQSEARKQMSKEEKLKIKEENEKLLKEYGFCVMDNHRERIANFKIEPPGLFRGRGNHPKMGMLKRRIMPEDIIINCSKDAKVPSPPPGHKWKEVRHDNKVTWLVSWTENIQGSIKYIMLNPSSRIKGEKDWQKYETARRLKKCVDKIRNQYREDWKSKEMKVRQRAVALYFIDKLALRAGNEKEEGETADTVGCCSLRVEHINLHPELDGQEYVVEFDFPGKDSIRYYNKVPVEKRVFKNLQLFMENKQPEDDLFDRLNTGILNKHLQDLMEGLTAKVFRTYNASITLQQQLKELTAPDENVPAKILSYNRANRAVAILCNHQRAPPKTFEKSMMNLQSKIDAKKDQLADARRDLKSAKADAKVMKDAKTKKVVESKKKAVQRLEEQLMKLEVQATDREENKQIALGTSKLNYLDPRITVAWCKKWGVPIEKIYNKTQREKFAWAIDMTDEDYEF
Description: Inhibition of topoisomerase 1 extracted from mouse EAC cells assessed as inhibition of Escherichia coli pBR322 relaxation. The format is cell-free, Ehrlich.

For another test, the system named is Staphylococcus aureus. Description: Antibacterial activity against Staphylococcus aureus after 18 hrs by microdilution assay. The test is classed as functional. The procedure, abridged:
(§1)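 Broth microdilution in Mueller-Hinton broth, with cells at a set final CFU/mL density. Compounds dissolved in DMSO. Incubation at 37 °C for 18 h under aerobic conditions. Blank controls received a limited amount of DMSO under the same conditions. Read-out is MIC.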
(In general: Broth dilution looks for growth in wells or tubes with falling amounts of substance.)

Another test relates to Micrococcus luteus. Description: Antibacterial activity against Micrococcus luteus after 18 hrs by microdilution assay. The test is classed as functional. The procedure, abridged:
as §1

`C=C(C)C1CCc2c(C)ccc3c2[C@]1(O)C(=O)C(C(C)C)=C3` (some centres not stated): the result in the test with HL-60, in the test with SGC-7901 and in the test on MKN-28 was inactive.

Consider `Cc1ccc2c(c1CCCC(C)(C)O)C(=O)C(=O)C(C(C)C)=C2`, for which the negative logarithm of the IC50 (pIC50) on DNA topoisomerase 1 was 6.10.

As to `CC(C)C1=CC(=O)C([C@@]2(C)CCCC(C)(C)[C@@H]2CC=O)=CC1=O`, the minimal inhibitory concentration (MIC) against Staphylococcus aureus came to 20 µM (≈ 6.33 µg/mL); against Micrococcus luteus, 15 µM (≈ 4.75 µg/mL).

As to `Cc1ccc2c(c1CCC(=O)C(C)(C)O)C(=O)C(=O)C(C(C)C)=C2`, the pIC50 with HL-60 (HL-60, 48 h) was 5.34; in the test with SGC-7901 (SGC-7901, 48 h), 6.70; in the test with MKN-28 (MKN-28, 48 h) it was 6.52.

Turning to `Cc1ccc2cc(C(C)C)c(O)c3c2c1C(=O)OC3=O`, the result with HL-60, in the test on SGC-7901 and in the test with MKN-28 was inactive.

The pIC50 is the negative decadic logarithm of the IC50, by convention in mol/L. As a reminder, the MIC is the smallest concentration in the dilution series that meets the test's criterion for growth inhibition. Low readings indicate inhibition by little substance, high ones a need for much substance.
